In brackets after ≈: the same amount, converted by molar mass. Activity calls are given as the source filed them.
Tests used:
Escherichia coli [1] = test: Antibacterial activity against tolC deficient Escherichia coli assessed as formation of spheroplasts at 125 ug/ml after 30 mins in presence of sucrose by FM4-64/DAPI/SYTOX Green staining-based deconvolution microscopic analysis; format: functional
Escherichia coli [2] = test: Antibacterial activity against tolC deficient Escherichia coli assessed as cell lysis at 125 ug/ml after 2 hrs in presence of sucrose by FM4-64/DAPI/SYTOX Green staining-based deconvolution microscopic analysis; format: functional
Escherichia coli [3] = test: Antibacterial activity against tolC deficient Escherichia coli assessed as formation of misshapen cells at 125 ug/ml after 30 mins in presence of sucrose by FM4-64/DAPI/SYTOX Green staining-based deconvolution microscopic analysis; format: functional
Bacillus subtilis = test: Antibacterial activity against Bacillus subtilis assessed as cell shape defects at 1 times MIC after 2 hrs in presence of methylsulfonyl methane by phase contrast microscopic analysis; format: functional
Summary of the method: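 B. subtilis grown in LB at 37 °C to OD600 ~0.2 and treated, with or without MSM for osmotic stabilization, for 30 min or 2 h. Stained with FM 4-64 (1 μg/mL), DAPI (1 μg/mL) and SYTOX Green (1 μg/mL) to score permeability. Examined by deconvolution and phase-contrast microscopy.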

Enterococcus faecalis [4] = test: Antibacterial activity against Enterococcus faecalis clinical isolates after 18 to 22 hrs by broth microdilution method; format: functional
Summary of the method: (§1)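 CLSI broth microdilution against panels of enterococcal isolates. E. faecalis grown in TSB, E. faecium in BHI, 37 °C for 18–22 h. MIC is the lowest concentration without visible growth. MIC50 is the value inhibiting 50% of isolates in each group.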

Enterococcus faecalis [5] = test: Synergistic antimicrobial activity against Enterococcus faecalis ATCC 49532 after 20 hrs in presence of ciprofloxacin by checkerboard assay; format: functional
Summary of the method: (§2)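 Checkerboard in TSB with a starting inoculum of 1×10^5 CFU/mL. Compound and antibiotic diluted from 2× or 4× MIC along perpendicular axes. Incubated 20 h at 37 °C. ΣFIC calculated: ≤0.5 synergy, >0.5 to <2 additive, 2–4 indifference, >4 antagonism.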

HRT-18 cell line [6] = test: Cytotoxicity against human HRT18 cells assessed as reduction in cell viability up to 40 ug/ml after 2 hrs by MTS assay; format: cell-based; conditions: hrt-18, 2 h
Summary of the method: (§3)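 HRT-18 cells maintained in RPMI-1640 with 10% fetal horse serum at 37 °C, 5% CO2. Exposed to 5, 10, 20 or 40 μg/mL for 2 or 24 h, then MTS added and absorbance read at 490 nm. Viability expressed relative to untreated cells, n ≥ 3, one-way ANOVA with Dunnett's test.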

Enterococcus faecium [7] = test: Bactericidal activity against Vancomycin-resistant Enterococcus faecium clinical isolates after 18 to 22 hrs by broth microdilution method; format: functional
Summary of the method: (§4)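 MBC follows the broth microdilution MIC. 5 μL aliquots spotted onto TSA (E. faecalis) or BHI agar (E. faecium), incubated 37 °C for 18–22 h. MBC is the concentration giving >99% reduction in bacterial count. MBC50 is the value for 50% of isolates.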

Enterococcus faecalis [8] = test: Antibacterial activity against vancomycin-resistant Enterococcus faecalis HM-201 infected in Caenorhabditis elegans AU37 assessed as reduction in bacterial burden at 20 ug/ml after 18 hrs by CFU-based […] analysis relative to control; format: functional; parameters: scale not given: the % may be the effect or the level left
Summary of the method: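 C. elegans AU37 adults infected on an E. faecalis HM-201 lawn for 2 h, washed in M9, 20–25 worms per well. Treated in triplicate with 20 μg/mL, with water as negative control. Worms washed, lysed with silicon carbide by vortexing, diluted serially and plated on TSA with 50 μg/mL gentamicin. CFU counted after 18 h at 37 °C and expressed as % reduction versus untreated worms.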

Escherichia coli [9] = test: Antibacterial activity against Escherichia coli O157:H7 ATCC 35150 after 18 to 22 hrs in presence of 1/4 times MIC colistin by broth microdilution method; format: functional
Enterococcus faecalis [10] = test: Bactericidal activity against vancomycin-resistant Enterococcus faecalis HM-201 at 4 times MIC after 2 hrs by time-kill assay; format: functional
Summary of the method: (§5)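 Late-log cells diluted to ~5 × 10^6 CFU/mL and exposed in triplicate to 4 × MIC, in TSB (E. faecalis HM-201) or BHI (E. faecium ATCC 700221) at 37 °C. Sampled at 0, 2, 4, 6, 8, 10, 12 and 24 h, diluted serially in PBS and plated on TSA or BHI agar. CFU/mL counted after 18–22 h. DMSO served as negative control.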

Enterococcus faecalis [11] = test: Synergistic antimicrobial activity against Enterococcus faecalis ATCC 49533 after 20 hrs in presence of ciprofloxacin by checkerboard assay; format: functional; summary of the method: as §2
Enterococcus faecium [12] = test: Antibacterial activity against vancomycin-resistant Enterococcus faecium ATCC HM-968 after 14 serial passages measured after 18 hrs by broth microdillution method; format: functional
Summary of the method: (§6)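 Multi-step selection over 14 passages in two weeks. McFarland 0.5 inoculum diluted 1:300 in TSB (E. faecalis) or BHI (E. faecium) to 1 × 10^5 CFU/mL. Each passage reinoculated at ~5 × 10^5 CFU/mL from the sub-inhibitory well of the previous plate. Compounds serially diluted in triplicate, incubated ≥18 h at 37 °C, MIC read visually. Resistance defined as >4-fold MIC rise.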

Enterococcus faecalis [13] = test: Antibacterial activity against vancomycin-resistant Enterococcus faecalis ATCC 51299 assessed as ratio of MIC after and before 6 serial passages measured after 18 hrs by broth microdillution method; format: functional; summary of the method: as §6
Acinetobacter baumannii [14] = test: Antibacterial activity against Acinetobacter baumanii ATCC 19606 after 18 to 22 hrs in absence of colistin by broth microdilution method; format: functional; conditions: ATCC 19606 = CIP 70.34 = JCM 6841
Summary of the method: (§7)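 Broth microdilution per CLSI guidelines. Gram-negatives grown in TSB. Each strain tested alone and again with colistin at ¼ × MIC to permeabilize the outer membrane. Plates incubated at 37 °C for 18–22 h. MIC read as the lowest concentration showing no visible growth.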

Pseudomonas aeruginosa [15] = test: Antibacterial activity against Pseudomonas aeruginosa ATCC 15442 after 18 to 22 hrs in absence of colistin by broth microdilution method; format: functional
Enterococcus faecium [16] = test: Antibacterial activity against Enterococcus faecium clinical isolates after 18 to 22 hrs by broth microdilution method; format: functional
Summary of the method: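 Enterococcus faecium grown in BHI. MIC by CLSI broth microdilution, 37 °C for 18–22 h. Lowest concentration with no visible growth taken as MIC, reported as MIC50 across the isolates.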

[17] = Toxicity in Caenorhabditis elegans AU37 assessed as worm survival at 20 ug/ml after 24 hrs by microscopic analysis; conditions: AU37, caenorhabditis elegans
Summary of the method: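 Adult C. elegans AU37, 15–20 per well, exposed in triplicate to 10 or 20 μg/mL, with sterile water as negative control. Viability checked by microscopy. Result reported as percent viable worms after 24 h exposure.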

Enterococcus faecalis [18] = test: Antibacterial activity against Enterococcus faecalis ATCC 31975 at 4 to 8 times MIC after 48 hrs by broth microdillution method; format: functional
Summary of the method: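 Single-step resistance selection. Cultures of 5 × 10^8 to 5 × 10^10 CFU/mL spread on TSA containing compound at 2×, 4× or 8× MIC and incubated aerobically at 37 °C for 48 h. Colony MICs rechecked by broth microdilution. Frequency calculated as resistant colonies per inoculum.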

Escherichia coli [19] = test: Antibacterial activity against Escherichia coli 1411 harboring delta-acrAB after 18 to 22 hrs in absence of colistin by broth microdilution method; format: functional
HRT-18 cell line [20] = test: Cytotoxicity against human HRT18 cells assessed as reduction in cell viability at 40 ug/ml after 24 hrs by MTS assay; format: cell-based; conditions: hrt-18, 24 h; summary of the method: as §3
Klebsiella pneumoniae [21] = test: Antibacterial activity against Klebsiella pneumoniae BAA-1706 after 18 to 22 hrs in absence of colistin by broth microdilution method; format: functional
Klebsiella pneumoniae [22] = test: Antibacterial activity against Klebsiella pneumoniae BAA-1706 after 18 to 22 hrs in presence of 1/4 times MIC colistin by broth microdilution method; format: functional; summary of the method: as §7
Enterococcus faecalis [23] = test: Bactericidal activity against vancomycin-resistant Enterococcus faecalis clinical isolates after 18 to 22 hrs by broth microdilution method; format: functional; summary of the method: as §4
Acinetobacter baumannii [24] = test: Antibacterial activity against Acinetobacter baumanii ATCC 19606 after 18 to 22 hrs in presence of 1/4 times MIC colistin by broth microdilution method; format: functional; conditions: ATCC 19606 = CIP 70.34 = JCM 6841; summary of the method: as §7
Enterococcus faecalis [25] = test: Antibacterial activity against vancomycin-resistant Enterococcus faecalis clinical isolates after 18 to 22 hrs by broth microdilution method; format: functional; summary of the method: as §1
Enterococcus faecium [26] = test: Bactericidal activity against Enterococcus faecium after 18 to 22 hrs by broth microdilution method; format: functional
Summary of the method: (§8)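 MBC determined after the broth microdilution MIC. 5 μL aliquots plated onto TSA (E. faecalis) or BHI agar (E. faecium) and incubated at 37 °C for 18–22 h. MBC is the concentration giving >99% reduction in cell count, reported as MBC50.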

Enterobacter cloacae [27] = test: Antibacterial activity against Enterobacter cloacae BAA-1154 after 18 to 22 hrs in presence of 1/4 times MIC colistin by broth microdilution method; format: functional; summary of the method: as §7
Pseudomonas aeruginosa [28] = test: Antibacterial activity against Pseudomonas aeruginosa ATCC 15442 after 18 to 22 hrs in presence of 1/4 times MIC colistin by broth microdilution method; format: functional; summary of the method: as §7
Enterococcus faecalis [29] = test: Bactericidal activity against Enterococcus faecalis clinical isolates after 18 to 22 hrs by broth microdilution method; format: functional; summary of the method: as §8
Enterococcus faecium [30] = test: Bactericidal activity against vancomycin-resistant Enterococcus faecium ATCC 700221 at 4 times MIC after 4 hrs by time-kill assay; format: functional; summary of the method: as §5
Staphylococcus aureus = test: Antibacterial against Methicillin-Resistant Staphylococcus aureus after 18 to 20 hrs by broth microdilution method; format: functional
Enterobacter cloacae [31] = test: Antibacterial activity against Enterobacter cloacae BAA-1154 after 18 to 22 hrs in absence of colistin by broth microdilution method; format: functional
Enterococcus faecium [32] = test: Antibacterial activity against vancomycin-resistant Enterococcus faecium ATCC 700221 after 18 to 22 hrs in absence of colistin by broth microdilution method; format: functional
HRT-18 cell line [33] = test: Cytotoxicity against human HRT18 cells assessed as reduction in cell viability at 20 ug/ml after 24 hrs by MTS assay; format: cell-based; conditions: hrt-18, 24 h; summary of the method: as §3
Escherichia coli [34] = test: Antibacterial activity against Escherichia coli O157:H7 ATCC 35150 after 18 to 22 hrs in absence of colistin by broth microdilution method; format: functional

N[C@@H]1CONC1=O
Activity (Escherichia coli [1]): Active
Activity (Escherichia coli [2]): Active
Activity (Escherichia coli [3]): Active
Activity (Bacillus subtilis): Active

CCCCC#Cc1ccc(-c2nc(C)c(/C(C)=N/NC(=N)N)s2)cc1
MIC50 (Enterococcus faecalis [4]): 8 µg/mL (≈ 22.6 µM)
fractional inhibitory concentration index (FICI) (Enterococcus faecalis [5]): 0.63 - 1
Activity (HRT-18 cell line [6]): Non-Toxic
MBC50 (Enterococcus faecium [7]): 4 µg/mL (≈ 11.3 µM)
Activity (Enterococcus faecalis [8]): 94%
MIC (Escherichia coli [9]): 1 µg/mL
Activity (Enterococcus faecalis [10]): Active
fractional inhibitory concentration index (FICI) (Enterococcus faecalis [11]): 0.63 - 1
Activity (Enterococcus faecium [12]): Active
Ratio (Enterococcus faecalis [13]): 1
MIC (Acinetobacter baumannii [14]): 8 µg/mL (≈ 22.6 µM)
MIC (Pseudomonas aeruginosa [15]): > 128 µg/mL
MIC50 (Enterococcus faecium [16]): 4 µg/mL (≈ 11.3 µM)
survival at 24 h, 20 ug/ml [17]: 90%
Activity (Enterococcus faecalis [18]): Active
MIC (Escherichia coli [19]): 8 µg/mL (≈ 22.6 µM)
Activity (HRT-18 cell line [20]): Toxic
MIC (Klebsiella pneumoniae [21]): > 128 µg/mL
MIC (Klebsiella pneumoniae [22]): 1 µg/mL
MBC50 (Enterococcus faecalis [23]): 4 µg/mL (≈ 11.3 µM)
MIC (Acinetobacter baumannii [24]): 1 µg/mL
MIC50 (Enterococcus faecalis [25]): 4 µg/mL (≈ 11.3 µM)
MBC50 (Enterococcus faecium [26]): 4 µg/mL (≈ 11.3 µM)
MIC (Enterobacter cloacae [27]): 1 µg/mL
MIC (Pseudomonas aeruginosa [28]): 1 µg/mL
MBC50 (Enterococcus faecalis [29]): 8 µg/mL (≈ 22.6 µM)
Activity (Enterococcus faecium [30]): Active
MIC (Staphylococcus aureus): 1.3 to 5.6 µg/mL (≈ 3.68 to 15.8 µM)
MIC (Enterobacter cloacae [31]): > 128 µg/mL
MIC (Enterococcus faecium [32]): 0.5 µg/mL (≈ 1.41 µM)
Activity (HRT-18 cell line [33]): Non-Toxic
MIC (Escherichia coli [34]): > 128 µg/mL

— ChEMBL document CHEMBL4028805, “Phenylthiazole Antibacterial Agents Targeting Cell Wall Synthesis Exhibit Potent Activity in Vitro and in Vivo against Vancomycin-Resistant Enterococci” (J Med Chem, 2017)
